Assay results: ChEMBL document CHEMBL1649446, “Comparative antipneumococcal activities of sulopenem and other drugs” (2009)
In brackets after ≈: the same amount, converted by molar mass.

Columns and labels:
Type in all cases: functional
[1] = test system: Streptococcus pneumoniae; experiment: Antimicrobial activity against Streptococcus pneumoniae isolate 24 by agar dilution method
[2] = test system: Streptococcus pneumoniae; experiment: Antimicrobial activity against Streptococcus pneumoniae isolate 3282 by agar dilution method
[3] = test system: Streptococcus pneumoniae; experiment: Antimicrobial activity against Streptococcus pneumoniae isolate 1384 by agar dilution method
Summary of the method: (§1)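 Agar dilution MIC on Mueller-Hinton agar with 5% sheep blood, inocula 10^4 CFU/spot; amoxicillin-clavulanate combined 1:2; S. pneumoniae ATCC 49619 quality control each run.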

[4] = test system: Streptococcus pneumoniae; experiment: Antimicrobial activity against Streptococcus pneumoniae isolate 3412 by agar dilution method; summary of the method: as §1
[5] = test system: Streptococcus pneumoniae; experiment: Antimicrobial activity against Streptococcus pneumoniae isolate 3455 by agar dilution method
[6] = test system: Streptococcus pneumoniae; experiment: Antimicrobial activity against Streptococcus pneumoniae 7 by time-kill analysis
Summary of the method: (§2)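 Time-kill in cation-adjusted Mueller-Hinton broth with 5% lysed horse blood; inocula 5 × 105 to 5 × 10^6 CFU/ml; drugs at MIC, 2× and 4× MIC; 35°C shaking water bath; viable counts at 0, 3, 6, 12, 24 h. Bactericidal = ≥3 log10 CFU/ml (99.9%) drop from original inoculum; 90%/99%/99.9% killing scored per strain.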

[7] = test system: Streptococcus pneumoniae; experiment: Antimicrobial activity against Streptococcus pneumoniae isolate 37 by agar dilution method; summary of the method: as §1
[8] = test system: Streptococcus pneumoniae; experiment: Antimicrobial activity against Streptococcus pneumoniae isolate 1424 by agar dilution method; summary of the method: as §1
[9] = test system: Streptococcus pneumoniae; experiment: Antimicrobial activity against Streptococcus pneumoniae isolate 1055 by agar dilution method
[10] = test system: Streptococcus pneumoniae; experiment: Antimicrobial activity against Streptococcus pneumoniae isolate 4747 by agar dilution method; summary of the method: as §1
[11] = test system: Streptococcus pneumoniae; experiment: Antimicrobial activity against Streptococcus pneumoniae isolate 1147 by agar dilution method; summary of the method: as §1
[12] = test system: Streptococcus pneumoniae; experiment: Antimicrobial activity against Streptococcus pneumoniae 2 by time-kill analysis; summary of the method: as §2
[13] = test system: Streptococcus pneumoniae; experiment: Antimicrobial activity against Streptococcus pneumoniae isolate 3263 by agar dilution method
[14] = test system: Streptococcus pneumoniae; experiment: Antimicrobial activity against Streptococcus pneumoniae 9 by time-kill analysis
Summary of the method: as §2, with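 “12 and” for “12,”, “if” for “=”, “reduction” for “drop”, “90% and 99%” for “90%/99%/99.9%”, “also scored.” for “scored per strain.”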

[15] = test system: Streptococcus pneumoniae; experiment: Antimicrobial activity against Streptococcus pneumoniae isolate 3458 by agar dilution method
[16] = test system: Streptococcus pneumoniae; experiment: Antimicrobial activity against Streptococcus pneumoniae isolate 1397 by agar dilution method; summary of the method: as §1
[17] = test system: Streptococcus pneumoniae; experiment: Antimicrobial activity against Streptococcus pneumoniae 19A by agar dilution method; summary of the method: as §1
[18] = test system: Streptococcus pneumoniae; experiment: Antimicrobial activity against Streptococcus pneumoniae 1 by time-kill analysis
Summary of the method: as §2, with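 “12 and” for “12,”, “if” for “=”, “reduction” for “drop”, “90% and 99%” for “90%/99%/99.9%”, “also scored.” for “scored per strain.”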

[19] = test system: Streptococcus pneumoniae; experiment: Antimicrobial activity against Streptococcus pneumoniae 6 by time-kill analysis; summary of the method: as §2
[20] = test system: Streptococcus pneumoniae; experiment: Antimicrobial activity against Streptococcus pneumoniae isolate 33 by agar dilution method; summary of the method: as §1
[21] = test system: Streptococcus pneumoniae; experiment: Antimicrobial activity against Streptococcus pneumoniae 8 by time-kill analysis; summary of the method: as §2
[22] = test system: Streptococcus pneumoniae; experiment: Antimicrobial activity against Streptococcus pneumoniae isolate 2880 by agar dilution method; summary of the method: as §1
[23] = test system: Streptococcus pneumoniae; experiment: Antimicrobial activity against Streptococcus pneumoniae 10 by time-kill analysis; summary of the method: as §2
[24] = test system: Streptococcus pneumoniae; experiment: Antimicrobial activity against Streptococcus pneumoniae isolate 3260 by agar dilution method
[25] = test system: Streptococcus pneumoniae; experiment: Antimicrobial activity against Streptococcus pneumoniae isolate 2686 by agar dilution method; summary of the method: as §1
[26] = test system: Streptococcus pneumoniae; experiment: Antimicrobial activity against Streptococcus pneumoniae isolate 2688 by agar dilution method; summary of the method: as §1
[27] = test system: Streptococcus pneumoniae; experiment: Antimicrobial activity against Streptococcus pneumoniae isolate 3791 by agar dilution method; summary of the method: as §1
[28] = test system: Streptococcus pneumoniae; experiment: Antimicrobial activity against Streptococcus pneumoniae 3 by time-kill analysis; summary of the method: as §2
[29] = test system: Streptococcus pneumoniae; experiment: Antimicrobial activity against Streptococcus pneumoniae isolate 4755 by agar dilution method; summary of the method: as §1
[30] = test system: Streptococcus pneumoniae; experiment: Antimicrobial activity against Streptococcus pneumoniae isolate 3587 by agar dilution method
[31] = test system: Streptococcus pneumoniae; experiment: Antimicrobial activity against Streptococcus pneumoniae isolate 3275 by agar dilution method; summary of the method: as §1
[32] = test system: Streptococcus pneumoniae; experiment: Antimicrobial activity against Streptococcus pneumoniae isolate 1564 by agar dilution method
[33] = test system: Streptococcus pneumoniae; experiment: Antimicrobial activity against Streptococcus pneumoniae isolate 2874 by agar dilution method; summary of the method: as §1
[34] = test system: Streptococcus pneumoniae; experiment: Antimicrobial activity against penicillin-intermediate Streptococcus pneumoniae by agar dilution method
[35] = test system: Streptococcus pneumoniae; experiment: Antimicrobial activity against Streptococcus pneumoniae isolate 2617 by agar dilution method; summary of the method: as §1
[36] = test system: Streptococcus pneumoniae; experiment: Antimicrobial activity against Streptococcus pneumoniae 12 by time-kill analysis; summary of the method: as §2
[37] = test system: Streptococcus pneumoniae; experiment: Antimicrobial activity against Streptococcus pneumoniae isolate 1394 by agar dilution method
[38] = test system: Streptococcus pneumoniae; experiment: Antimicrobial activity against penicillin-susceptible Streptococcus pneumoniae by agar dilution method
[39] = test system: Streptococcus pneumoniae; experiment: Antimicrobial activity against Streptococcus pneumoniae isolate 3346 by agar dilution method
[40] = test system: Streptococcus pneumoniae; experiment: Antimicrobial activity against Streptococcus pneumoniae 4 by time-kill analysis; summary of the method: as §2
[41] = test system: Streptococcus pneumoniae; experiment: Antimicrobial activity against Streptococcus pneumoniae isolate 3681 by agar dilution method; summary of the method: as §1
[42] = test system: Streptococcus pneumoniae; experiment: Antimicrobial activity against Streptococcus pneumoniae isolate 1146 by agar dilution method; summary of the method: as §1
[43] = test system: Streptococcus pneumoniae; experiment: Antimicrobial activity against Streptococcus pneumoniae 5 by time-kill analysis
Summary of the method: as §2, with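 “12 and” for “12,”, “if” for “=”, “reduction” for “drop”, “90% and 99%” for “90%/99%/99.9%”, “also scored.” for “scored per strain.”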

[44] = test system: Streptococcus pneumoniae; experiment: Antimicrobial activity against penicillin-resistant Streptococcus pneumoniae by agar dilution method; summary of the method: as §1
[45] = test system: Streptococcus pneumoniae; experiment: Antimicrobial activity against Streptococcus pneumoniae isolate 3374 by agar dilution method; summary of the method: as §1
[46] = test system: Streptococcus pneumoniae; experiment: Antimicrobial activity against Streptococcus pneumoniae isolate 3481 by agar dilution method; summary of the method: as §1
[47] = test system: Streptococcus pneumoniae; experiment: Antimicrobial activity against Streptococcus pneumoniae 11 by time-kill analysis; summary of the method: as §2

**Q.** CO/N=C(\C(=O)N[C@@H]1C(=O)N2C(C(=O)O)=C(CSc3nc(=O)c(O)nn3C)CS[C@H]12)c1csc(N)n1 [CEFTRIAXONE] was tested. Which MIC [1] did it give?
**A.** The MIC was 2 µg/mL (≈ 3.61 µM).

**Q.** And the MIC [2]?
**A.** Its MIC is 0.5 µg/mL (≈ 0.902 µM).

**Q.** What about the MIC [3] of the same compound?
**A.** The MIC was 2 µg/mL (≈ 3.61 µM).

**Q.** What about the MIC [4] of the same compound?
**A.** Its MIC is 2 µg/mL (≈ 3.61 µM).

**Q.** What about the MIC [5] of the same compound?
**A.** Its MIC is 1 µg/mL (≈ 1.8 µM).

**Q.** And the MIC [6]?
**A.** The MIC was 2 µg/mL (≈ 3.61 µM).

**Q.** What about the MIC [7] of the same compound?
**A.** Its MIC is 2 µg/mL (≈ 3.61 µM).

**Q.** And the MIC [8]?
**A.** The MIC was 4 µg/mL (≈ 7.21 µM).

**Q.** What about the MIC [9] of the same compound?
**A.** The MIC was 1 µg/mL (≈ 1.8 µM).

**Q.** What about the MIC [10] of the same compound?
**A.** Its MIC is 2 µg/mL (≈ 3.61 µM).

**Q.** What about the MIC [11] of the same compound?
**A.** The MIC was 2 µg/mL (≈ 3.61 µM).

**Q.** What about the MIC [12] of the same compound?
**A.** The MIC was 0.016 µg/mL (≈ 0.0289 µM).

**Q.** And the MIC [13]?
**A.** The MIC was 1 µg/mL (≈ 1.8 µM).

**Q.** And the MIC [14]?
**A.** Its MIC is 0.12 µg/mL (≈ 0.216 µM).

**Q.** And the MIC [15]?
**A.** The MIC was 1 µg/mL (≈ 1.8 µM).

**Q.** What about the MIC [16] of the same compound?
**A.** Its MIC is 4 µg/mL (≈ 7.21 µM).

**Q.** What about the MIC50 [17] of the same compound?
**A.** The MIC50 was 2 µg/mL (≈ 3.61 µM).

**Q.** What about the MIC90 [17] of the same compound?
**A.** The MIC90 was 2 µg/mL (≈ 3.61 µM).

**Q.** What about the MIC [18] of the same compound?
**A.** Its MIC is 0.03 µg/mL (≈ 0.0541 µM).

**Q.** What about the MIC [19] of the same compound?
**A.** The MIC was 0.12 µg/mL (≈ 0.216 µM).

**Q.** And the MIC [20]?
**A.** Its MIC is 1 µg/mL (≈ 1.8 µM).

**Q.** What about the MIC [21] of the same compound?
**A.** The MIC was 2 µg/mL (≈ 3.61 µM).

**Q.** What about the MIC [22] of the same compound?
**A.** The MIC was 0.5 µg/mL (≈ 0.902 µM).

**Q.** What about the MIC [23] of the same compound?
**A.** Its MIC is 0.12 µg/mL (≈ 0.216 µM).

**Q.** What about the MIC [24] of the same compound?
**A.** Its MIC is 0.5 µg/mL (≈ 0.902 µM).

**Q.** What about the MIC [25] of the same compound?
**A.** Its MIC is 2 µg/mL (≈ 3.61 µM).

**Q.** And the MIC [26]?
**A.** The MIC was 4 µg/mL (≈ 7.21 µM).

**Q.** What about the MIC [27] of the same compound?
**A.** The MIC was 1 µg/mL (≈ 1.8 µM).

**Q.** And the MIC [28]?
**A.** The MIC was 0.25 µg/mL (≈ 0.451 µM).

**Q.** What about the MIC [29] of the same compound?
**A.** Its MIC is 2 µg/mL (≈ 3.61 µM).

**Q.** What about the MIC [30] of the same compound?
**A.** The MIC was 1 µg/mL (≈ 1.8 µM).

**Q.** And the MIC [31]?
**A.** The MIC was 0.25 µg/mL (≈ 0.451 µM).

**Q.** What about the MIC [32] of the same compound?
**A.** Its MIC is over 8 µg/mL.

**Q.** What about the MIC [33] of the same compound?
**A.** Its MIC is 2 µg/mL (≈ 3.61 µM).

**Q.** And the MIC50 [34]?
**A.** The MIC50 was 0.125 µg/mL (≈ 0.225 µM).

**Q.** And the MIC90 [34]?
**A.** The MIC90 was 1 µg/mL (≈ 1.8 µM).

**Q.** What about the MIC [35] of the same compound?
**A.** The MIC was 1 µg/mL (≈ 1.8 µM).

**Q.** What about the MIC [36] of the same compound?
**A.** The MIC was 1 µg/mL (≈ 1.8 µM).

**Q.** What about the MIC [37] of the same compound?
**A.** The MIC was 4 µg/mL (≈ 7.21 µM).

**Q.** What about the MIC50 [38] of the same compound?
**A.** The MIC50 was 0.03 µg/mL (≈ 0.0541 µM).

**Q.** And the MIC90 [38]?
**A.** Its MIC90 is 0.06 µg/mL (≈ 0.108 µM).

**Q.** What about the MIC [39] of the same compound?
**A.** The MIC was 1 µg/mL (≈ 1.8 µM).

**Q.** What about the MIC [40] of the same compound?
**A.** The MIC was 4 µg/mL (≈ 7.21 µM).

**Q.** What about the MIC [41] of the same compound?
**A.** The MIC was 1 µg/mL (≈ 1.8 µM).

**Q.** What about the MIC [42] of the same compound?
**A.** The MIC was 2 µg/mL (≈ 3.61 µM).

**Q.** What about the MIC [43] of the same compound?
**A.** The MIC was 4 µg/mL (≈ 7.21 µM).

**Q.** And the MIC50 [44]?
**A.** The MIC50 was 1 µg/mL (≈ 1.8 µM).

**Q.** And the MIC90 [44]?
**A.** Its MIC90 is 2 µg/mL (≈ 3.61 µM).

**Q.** What about the MIC [45] of the same compound?
**A.** Its MIC is 1 µg/mL (≈ 1.8 µM).

**Q.** What about the MIC [46] of the same compound?
**A.** Its MIC is 2 µg/mL (≈ 3.61 µM).

**Q.** What about the MIC [47] of the same compound?
**A.** Its MIC is 4 µg/mL (≈ 7.21 µM).
